Nine molecules from ChEMBL document CHEMBL1124408, “3-aminopyridazine derivatives with atypical antidepressant, serotonergic, and dopaminergic activities” (J Med Chem, 1989) can be followed below.

SMILES strings stand for the structures.

The subject of data set [1] is Mus musculus. Put plainly: Compound was tested for antidepressant activity against reserpine induced ptosis in mice after intraperitoneal administration.; value ranges from 5-9. Type of data set: functional. As to conditions: ip. The method in brief: (§1)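 Female CD1 mice (18-22 g) received the drug in distilled water/gum tragacanth ip at multiple doses (7-20 mice/dose), given together with reserpine (2 mg/kg iv). One hour later, palpebral ptosis (half or more of the lid closed) was scored all-or-none. Screening dose was at most 50% of the seizure threshold dose.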

Data set [2] deals with Mus musculus. Put plainly: Serotonergic activity was determined by measuring the potentiation of 5-hydroxytryptophan in mice upon ip administration. Type of data set: functional. In short, it runs like this: (§2)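 Drug was injected ip in distilled water/gum tragacanth to female CD1 mice (18-22 g) at multiple doses (7-20 mice/dose), 30 min before a threshold dose of L-5-HTP (200 mg/kg ip). Mice were held singly in small cages, and tremor was scored all-or-none over the 20 min after L-5-HTP.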

The test system of data set [3] is Mus musculus. Put plainly: Ability to modify turning behavior of mice after intraperitoneal administration. The following applies: ip, read-out: MED. Type of data set: functional. In short, it runs like this:
(§3)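 Female CD1 mice (25-30 g) were lesioned by stereotaxic injection of 6-OHDA (10 μg in 1 μL saline with 1 mg/mL ascorbic acid) into the right striatum under pentobarbitone (60 mg/kg ip). Seven days later, drug in distilled water/gum tragacanth was given ip at multiple doses (7-20 mice/dose). Ipsilateral turns were counted for 2 min starting 30 min post-dose.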

The nature of data set [4]: (§4) Acute toxicity in mice after intraperitoneal administration. As to conditions: mouse, in vivo, ip, LD50.
In data set [5] the test system is Mus musculus. Put plainly: Compound was tested for antidepressant activity against reserpine induced ptosis in mice after intraperitoneal administration.; value ranges from 27-31. It is filed as functional. The following applies: ip. The method in brief: as §1
The subject of data set [6] is Mus musculus. Put plainly: Compound was tested for antidepressant activity against reserpine induced ptosis in mice after intraperitoneal administration.; value ranges from 14-18. Type of data set: functional. The following applies: ip. In short, it runs like this:
as §1

Data set [7] deals with Mus musculus. Briefly: Compound was tested for antidepressant activity against reserpine induced ptosis in mice after intraperitoneal administration.; value ranges from 1.9-10.7. As to conditions: ip. It is filed as functional. In short, it runs like this:
as §1

Data set [8] deals with Mus musculus. Briefly: Serotonergic activity by measuring the potentiation of 5-hydroxy tryptophan in mice upon ip administration; value ranges from 1.9-11.7. Type of data set: functional. In short, it runs like this: as §2
Data set [9] relates to Mus musculus. Put plainly: Compound was tested for antidepressant activity against reserpine induced ptosis in mice after intraperitoneal administration.; value ranges from 16-20. Type of data set: functional. As to conditions: ip. The method in brief:
as §1

Data set [10] has as its system Mus musculus. Briefly: Serotonergic activity by measuring the potentiation of 5-hydroxy tryptophan in mice upon ip administration; value ranges from 17-20. Type of data set: functional. In short, it runs like this:
as §2

Data set [11] has as its system Mus musculus. Briefly: Compound was tested for antidepressant activity against reserpine induced ptosis in mice after intraperitoneal administration.; value ranges from 24-55. It is filed as functional. The following applies: ip. In short, it runs like this: as §1
In data set [12] the test system is Mus musculus. Briefly: Compound was tested for antidepressant activity against reserpine induced ptosis in mice after intraperitoneal administration.; value ranges from 4-7. It is filed as functional. The following applies: ip. The method in brief: as §1
For data set [13], the system named is Mus musculus. Briefly: Serotonergic activity by measuring the potentiation of 5-hydroxy tryptophan in mice upon ip administration; value ranges from 19-31. Type of data set: functional. In short, it runs like this: as §2
In data set [14] the test system is Mus musculus. Described as §4. The following applies: in vivo, ip.
Data set [15] has as its system Mus musculus. Put plainly: Compound was tested for antidepressant activity against reserpine induced ptosis in mice after intraperitoneal administration.; value ranges from 2.2-2.4. The following applies: ip. Type of data set: functional. The method in brief: as §1
For data set [16], the system named is Mus musculus. Put plainly: Ability to modify turning behavior of mice after intraperitoneal administration. It is filed as functional. As to conditions: ip, read-out: MED. In short, it runs like this: as §3
Data set [17] relates to Mus musculus. Briefly: Compound was tested for antidepressant activity against reserpine induced ptosis in mice after intraperitoneal administration.; value ranges from 0.13-0.22. It is filed as functional. As to conditions: ip. In short, it runs like this: as §1

With `COc1cccc(-c2cc(C)c(NCCN3CCOCC3)nn2)c1`, the figures for the ED50 in the data set with Mus musculus [1] and with Mus musculus [2] were 6 mg/kg and over 5 mg/kg, respectively. In the data set on Mus musculus [3], the minimal effective dose stood at 0.5 mg/kg. Further, the LD50 in data set [4] turned out to be 18 mg/kg.
On to `Cc1cc(-c2ccccc2)nnc1NCCN(C)C`, for which the ED50 was 29 mg/kg in the data set on Mus musculus [5] and over 30 mg/kg in the data set on Mus musculus [2]. The minimal effective dose in the data set on Mus musculus [3] was found to be 10 mg/kg. In [4], this molecule returned an LD50 of 118 mg/kg.
Turning to `Cc1cc(-c2ccccc2)nnc1NCCN`, the values for the ED50 with Mus musculus [6] and with Mus musculus [2] were 16 mg/kg and over 30 mg/kg, respectively. The minimal effective dose in the data set with Mus musculus [3] is 0.5 mg/kg. This molecule had an LD50 in data set [4] of 300 mg/kg.
Take `Cc1cc(-c2ccc(F)cc2)nnc1NCCN1CCOCC1`: the ED50 came out at 4.5 mg/kg in the data set with Mus musculus [7] and 4.7 mg/kg in the data set on Mus musculus [8]. Also, the minimal effective dose with Mus musculus [3] was found to be 2 mg/kg. For the same molecule, the LD50 in data set [4] was found to be 45 mg/kg.
In the case of `Br.Br.Cc1cc(-c2ccccc2O)nnc1NCCN1CCOCC1`, the results for the ED50 in the data set on Mus musculus [9] and with Mus musculus [10] were 16 mg/kg and 17 mg/kg, respectively. The minimal effective dose in the data set with Mus musculus [3] worked out at 0.1 mg/kg. The molecule further yielded an LD50 in [4] of over 200 mg/kg.
Consider `CNCCNc1nnc(-c2ccccc2)cc1C`, for which the ED50 in the data set on Mus musculus [11] is 36 mg/kg; with Mus musculus [2], at least 30 mg/kg. Besides, the minimal effective dose in the data set on Mus musculus [3] amounted to 2 mg/kg. Also, the LD50 in data set [4] was over 200 mg/kg.
For `Cc1cc(-c2ccccc2)nnc1NCCN1CCOCC1.Cl`, the median effective dose (ED50) amounted to 5 mg/kg with Mus musculus [12] and 24 mg/kg with Mus musculus [13]. In addition, in the data set on Mus musculus [14], the LD50 was found to be 63 mg/kg.
As for `CN(C)CCCN1c2ccccc2CCc2ccccc21` [IMIPRAMINE], the figures for the ED50 in the data set on Mus musculus [15] and with Mus musculus [2] were 2.3 mg/kg and over 30 mg/kg, respectively. For the same molecule, the minimal effective dose in the data set on Mus musculus [3] was over 20 mg/kg.
Turning to `CN1Cc2c(N)cccc2C(c2ccccc2)C1` (stereo not drawn) [NOMIFENSINE], in the data set on Mus musculus [16], the minimal effective dose was 5 mg/kg. The figures for the ED50 in the data set with Mus musculus [17] and with Mus musculus [2] were 0.17 mg/kg and over 30 mg/kg, respectively.
